Most compounds without a hit are left out; they make up all but 4.6% or so of the library.
OX1R antag-1: blocks the human orexin 1 receptor | O43613 | inhibition, % at 5 µM | 330,000 compounds, 0.43% hits | CHO/OX1R cells, Fluo-8 calcium fluorescence, orexin A | AID 434989;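 active = inhibition above its plate's threshold, mean inhibition of all tested compounds on the plate plus 3 SD, cut at about 37% in these data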
Target sequence (O43613 whole entry, looked up): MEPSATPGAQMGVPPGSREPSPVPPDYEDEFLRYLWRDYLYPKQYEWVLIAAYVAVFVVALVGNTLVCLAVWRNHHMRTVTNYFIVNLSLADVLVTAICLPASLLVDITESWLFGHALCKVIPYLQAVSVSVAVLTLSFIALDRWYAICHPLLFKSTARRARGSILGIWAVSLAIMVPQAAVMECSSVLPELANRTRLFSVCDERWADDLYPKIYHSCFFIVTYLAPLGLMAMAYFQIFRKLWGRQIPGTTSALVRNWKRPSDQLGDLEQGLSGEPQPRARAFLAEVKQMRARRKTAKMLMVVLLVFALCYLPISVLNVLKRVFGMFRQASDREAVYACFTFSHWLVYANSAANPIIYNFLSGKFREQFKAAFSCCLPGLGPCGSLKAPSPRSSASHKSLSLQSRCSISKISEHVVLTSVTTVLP
CHO parental Ca: signal in parental CHO cells, OX1R antagonist counter-screen; parental CHO-K1, ATP-induced calcium, Fluo-8 fluorescence; 330,000 compounds, 0.63% hits; inhibition, % at 5.6 µM; AID 463079;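 active = inhibition above that plate's mean sample inhibition plus 3 SD, cut at about 26% in these data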
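Assay system: parental CHO cells; Read-out basis: percent inhibition of ATP-evoked calcium rise, normalized to controls; Benchmarks: ATP and no-ATP DMSO wells; Compound dosing: single nominal dose of 5.6 µM per compound; Signal: Fluo-8 calcium dye fluorescence; Also added: ATP as calcium-mobilizing challenge; Repeats: singlicate.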
GPR7 antag: human neuropeptides B/W receptor 1 antagonism | P48145 | GPR7-expressing cells, fluorescence antagonist assay | AID 1861 | 290,000 compounds, 1.1% hits | inhibition, % at 4.4 µM; in the data active = inhibition above about 16%, passing the limit was not always enough;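 note: cells stimulated with the agonist NPW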
TAAR1 agonist: agonists of human TAAR1 | AID 624467 | activation, % at 3 µM | 360,000 compounds, 0.99% hits | Q96RJ0 | CHO RD-HGA16 TAAR1, Fluo-8 calcium fluorescence; vehicle wells 0%, saturating PEA agonist 100%;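 active = activation above the mean activation of all test compounds in the run plus 3 SD, cut at about 38% in these data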
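Test system: RD-HGA16 (CHO) cells co-expressing Gα16 and hTAAR1 / Benchmarks: DMSO vehicle as 0%, PEA at EC100 as 100% / Repeats: no replicates (n 1) / Measure: % activation from peak over basal fluorescence ratio, DMSO-to-PEA scaled / Timing: 17-24 h plating, Fluo-8 75 min 37 °C, 30 min RT / Technique: kinetic Fluo-8 calcium fluorescence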
OX1R antag-2: blocks the human orexin 1 receptor. O43613. OX1R-expressing cells, FRET antagonist read-out. inhibition, % at 6.6 µM. 330,000 compounds, 1.8% hits; in the data active = inhibition mostly above about 38%, no sharp cut-off; inactive = mostly below about 40%
TAAR1 antag: human TAAR1 antagonism; CHO RD-HGA16 TAAR1, Fluo-8 calcium fluorescence, antagonist; inhibition, % at 3 µM; 360,000 compounds, 1.5% hits; AID 624466;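 active = inhibition above a per-plate cutoff, the mean inhibition of test compounds on that plate plus 3 SD, cut at about 49% in these data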
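Test system: RD-HGA16 CHO cells with stable hTAAR1 and Gα16 / Probe or stimulus: EC80 β-phenethylamine stimulus / Times: seeding 17-24 h prior, 75-min 37 °C, 30-min RT dye loading / Detection: Fluo-8 calcium-sensitive fluorescence / Read-out basis: % inhibition scaled between DMSO and EC80 PEA controls / Repeats: singlicate, one well per test compound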
Numbers stand for hits; i = inactive; nt = not tested or not shown.

SMILES | OX1R antag-1 | CHO parental Ca | GPR7 antag | TAAR1 agonist | OX1R antag-2 | TAAR1 antag
O=C(CSCC(=O)N1CCCCC1)Nc1nc(-c2ccc(Cl)s2)cs1 | i | 30 | i | i | i | 54
CCOc1ccccc1NC(=O)CCSc1nc2n[nH]c(C)c2c(=N)n1-c1ccccc1Cl | i | i | i | i | 53 | i
Cc1c(C(=O)N2CCCCC2)c(S(=O)(=O)NCCc2ccc(S(N)(=O)=O)cc2)c(C)n1C | i | i | i | i | i | i
CCCCNc1c(-c2cccc(-c3ccc(OC)cc3)c2)nc2cc(C)ccn12 | i | 65.3 | nt | i | i | 54.9
Cc1cccc(Nc2nc(N)nc(N)c2N=O)c1 | nt | nt | nt | 45 | nt | i
CCOC(=O)N1CCc2c(sc(N)c2C#N)C1 | i | i | i | i | i | i
COc1ccc(-c2cc(C(=O)Nc3nc4c(C)cccc4s3)c3ccccc3n2)cc1OC | i | i | i | i | i | i
O=C(c1ccccc1)N1CCN(c2ncnc3c2cnn3-c2ccccc2)CC1 | i | i | i | i | i | i
COc1cc(N)c2ncsc2c1 | nt | nt | nt | i | nt | i
CN(C)c1cc(-c2ccc([N+](=O)[O-])cc2)oc(=O)c1Cl | i | i | i | i | 49 | i
CC(C1CC2CCC1C2)N1CC(O)=C(c2nc3ccccc3[nH]2)C1=N (stereo unspecified) | i | i | 20.9 | i | i | i
O=C1CCCN2N=C(SCC(=O)Nc3cccc(C(F)(F)F)c3)SC2=N1 | i | 37 | i | i | i | i
COc1ccc(C(=O)/C(=C\c2ccco2)N2C=CC=CC2=C(C#N)C#N)cc1 | i | i | 47.1 | nt | 66.2 | nt
O=C(Nc1cccnc1)c1ccc(-c2ccc(Cl)cc2)o1 | i | i | i | i | i | i
CC1Cc2ccccc2N1C(=O)C1CCCN(S(=O)(=O)c2cccc3cccnc23)C1 (stereo unspecified) | i | i | i | i | 58.1 | i
Cc1ccc(-c2nnc(-c3cccc(NC(=O)c4cccs4)c3)o2)cc1 | i | i | i | i | i | 52
O=C(NC1CCN(Cc2ccccc2)CC1)C(NS(=O)(=O)c1cccc2nsnc12)c1ccccc1 (stereo unspecified) | i | i | i | i | i | i
Cc1cc(C(=O)OCC(=O)Nc2nc(-c3ccccc3)cs2)c(C)o1 | i | i | i | i | 66 | i
CCOc1cc(C(=S)N2CCCC2)ccc1OCC(=O)Nc1c(C)cc(C)cc1C | i | i | i | i | 66 | i
COc1ccc(NC(=O)CSCC(=O)Nc2cc(Cl)ccc2N2CCCC2)cc1 | i | i | i | i | i | i
O=C1C2C3C=CC(C4CC34)C2C(=O)N1/N=C/c1ccc(-c2ccc(F)cc2[N+](=O)[O-])o1 (stereo unspecified) | i | i | i | i | i | i
Cc1cc(=O)[nH]c(NNC(=O)c2ccc(Cl)cc2)n1 | nt | nt | nt | i | nt | i
COc1ccccc1C(=O)N/C(=C\c1cn(C)c2ccccc12)C(=O)N1CCCC1 | i | i | i | i | 50 | i
COc1ccc([C@H]2CC(=O)C=C(c3cccc(Br)c3)C2)cc1 | i | i | nt | i | i | i
CCOC(=O)C1CCN(C(=O)COC(=O)c2ccc([N+](=O)[O-])o2)CC1 | i | i | nt | i | 32.8 | i
SMILES | OX1R antag-1 | CHO parental Ca | GPR7 antag | TAAR1 agonist | OX1R antag-2 | TAAR1 antag
O=C(N[C@@H](Cc1cccnc1)C(=O)N1CCC[C@H]1C(=O)NC1CCCC1)c1ccccc1 | nt | nt | nt | i | nt | i
O=[N+]([O-])c1ccc(-c2cnc(NO)nc2)cc1 | i | i | i | i | i | i
COCCNC(=O)C1(C)CCCN(Cc2c(C)nn(-c3ccccc3)c2C)C1 (stereo unspecified) | nt | nt | nt | i | nt | i
O=c1cc(CN2CCC(Cc3ccccc3)CC2)nc2sccn12 | i | i | i | i | i | i
O=C(O)c1ccc(Nc2ccc3nonc3c2[N+](=O)[O-])cc1 | i | i | i | i | 57 | i
O=C1N[C@@H](Cc2ccccc2)C(=O)N2[C@H]1CSCCS2(=O)=O | nt | nt | nt | i | nt | i
Cc1cc(=O)c2c([nH]1)c(C)cc1[nH]c(C)c(C)c12 | i | i | nt | i | i | i
CCN(CC(=O)Nc1ccc(NC(C)=O)cc1)C(=O)c1cc(-c2ccccc2Cl)nc2ccccc12 | nt | nt | nt | 39 | nt | 72
Cc1ccc(NC(=S)N/N=C2\CCCCC2C)cc1 (stereo unspecified) | i | i | i | i | i | i
O=C(c1ccc2[nH]c(=O)c(=O)[nH]c2c1)N1CCN(c2ccccc2)CC1 | i | i | i | i | i | i
Nc1scc2c(C(=O)N/N=C/c3ccc(Cl)cc3)nn(-c3ccccc3)c(=O)c12 | i | i | i | i | 47 | i
Cc1ccc(-c2cc(C(F)F)n3ncc(C(=O)N4CCN5CCCC5C4)c3n2)cc1 (stereo unspecified) | i | i | i | i | i | i
CC(N)C(=O)NC(C(=O)N1CCCC1C(=O)NC(c1ccccc1)c1ccccc1)C(C)C (stereo unspecified) | i | i | nt | i | i | i
Cc1cccc(OCCCC(=O)Nc2ccc(N3CCCCC3)cc2)c1 | i | i | i | 73 | i | 64
O=C(CCc1nc(-c2ccccc2)no1)NCCc1ccccc1 | i | i | i | nt | i | nt
O=C(NCC1CCCO1)c1ccccc1S(=O)(=O)c1ccc([N+](=O)[O-])cc1 (stereo unspecified) | i | i | i | i | 75.8 | i
COc1cccc(CNC(=O)c2ccc(S(=O)(=O)N3CCCCC3)cc2)c1 | nt | nt | nt | i | nt | 51
CC(=O)Nc1cc2nn(-c3ccccc3)nc2cc1C | i | i | i | i | i | i
NC(=O)COC(=O)CNC(=O)c1cc(Cl)cc([N+](=O)[O-])c1 | i | i | i | i | 53 | i
Cc1cc2c3c(c1)C1(SCC(=O)N1c1ccc(F)cc1)C(=O)N3C(C)(C)CC2C (stereo unspecified) | i | i | i | 48 | i | i
COC(=O)c1cc(S(=O)(=O)N2CCN(c3ccccc3OC)CC2)cn1C | i | i | i | i | i | i
O=C(CNC(=O)c1ccccn1)N=Nc1c(O)[nH]c2ccccc12 | i | i | i | i | 71 | i

Screening data: PubChem BioAssay, The Scripps Research Institute Molecular Screening Center
